Measured values as given in paper PMC9476207 (ACS Omega, 2022).

Tests used:
Experiment in all cases: NCI-60 single-dose antiproliferative screen
Assay type in all cases: cell-based
NCI-H522 = conditions: Homo sapiens, NCI-H522, 48 h, read-out: growth percent
Method in brief: (§1)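 NCI-60 protocol. Lines were grown in RPMI 1640 with 5% FBS and 2 mM L-glutamine, plated and incubated 24 h at 37 °C; time-zero plates were TCA-fixed. The test compound was dissolved in DMSO, diluted in medium with 50 μg/mL gentamicin and given once at a final 10^-5 M (DMSO control) for 48 h. Cells were fixed with cold TCA (1 h, 4 °C) and stained with 0.4% SRB in 1% acetic acid for 10 min. Dye was dissolved in 10 mM Trizma base and read at 515 nm. Growth percent was calculated from time-zero, test and control ODs.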

SK-OV-3 = conditions: Homo sapiens, SK-OV-3, 48 h, read-out: growth percent
Method in brief: (§2)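 Cells grown in RPMI 1640 with 5% FBS and 2 mM L-glutamine, plated and held 24 h at 37 °C; time-zero plates TCA-fixed. DMSO stocks were diluted in gentamicin-containing medium to a final 10^-5 M, with a DMSO-only control. Exposure 48 h, 5% CO2. Adherent cells TCA-fixed 1 h at 4 °C, stained with 0.4% SRB, solubilised in 10 mM Trizma base, read at 515 nm. Growth percent derived from ODtzero, ODtest and ODctrl.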

SR = conditions: Homo sapiens, 48 h, read-out: growth percent
Method in brief: as §2

MOLT-4 = conditions: Homo sapiens, MOLT-4, 48 h, read-out: growth percent
Method in brief: as §1

HOP-62 = conditions: Homo sapiens, HOP-62, 48 h, read-out: growth percent
Method in brief: as §1

MALME-3M = conditions: Homo sapiens, 48 h, read-out: growth percent
Method in brief: as §1

K-562 = conditions: Homo sapiens, K562, 48 h, read-out: growth percent
Method in brief: as §1

SF-295 = conditions: Homo sapiens, SF-295, 48 h, read-out: growth percent
Method in brief: as §1

MDA-MB-468 = conditions: Homo sapiens, MDA-MB-468, 48 h, read-out: growth percent
Method in brief: as §1

SNB-19 = conditions: Homo sapiens, SNB-19, 48 h, read-out: growth percent
Method in brief: as §2

T-47D = conditions: Homo sapiens, T47D, 48 h, read-out: growth percent
Method in brief: as §2

SK-MEL-28 = conditions: Homo sapiens, SK-MEL-28, 48 h, read-out: growth percent
Method in brief: as §2

786-0 = conditions: Homo sapiens, 786-0, 48 h, read-out: growth percent
Method in brief: as §1

OVCAR-5 = conditions: Homo sapiens, OVCAR-5, 48 h, read-out: growth percent
Method in brief: as §1

HS 578T = conditions: Homo sapiens, 48 h, read-out: growth percent
Method in brief: as §1

A549/ATCC = conditions: Homo sapiens, A549, 48 h, read-out: growth percent
Method in brief: as §1

NCI/ADR-RES = conditions: Homo sapiens, 48 h, read-out: growth percent
Method in brief: as §1

EKVX = conditions: Homo sapiens, 48 h, read-out: growth percent
Method in brief: as §1

HCC-2998 = conditions: Homo sapiens, HCC 2998, 48 h, read-out: growth percent
Method in brief: as §1

MDA-MB-231 ATCC = conditions: Homo sapiens, MDA-MB-231, 48 h, read-out: growth percent
Method in brief: as §1

ACHN = conditions: Homo sapiens, 48 h, read-out: growth percent
Method in brief: as §1

SMILES | activity at 10 µM (NCI-H522) [%] | activity at 10 µM (SK-OV-3) [%] | activity at 10 µM (SR) [%] | activity at 10 µM (MOLT-4) [%] | activity at 10 µM (HOP-62) [%] | activity at 10 µM (MALME-3M) [%] | activity at 10 µM (K-562) [%] | activity at 10 µM (SF-295) [%] | activity at 10 µM (MDA-MB-468) [%] | activity at 10 µM (SNB-19) [%] | activity at 10 µM (T-47D) [%] | activity at 10 µM (SK-MEL-28) [%] | activity at 10 µM (786-0) [%] | activity at 10 µM (OVCAR-5) [%] | activity at 10 µM (HS 578T) [%] | activity at 10 µM (A549/ATCC) [%] | activity at 10 µM (NCI/ADR-RES) [%] | activity at 10 µM (EKVX) [%] | activity at 10 µM (HCC-2998) [%] | activity at 10 µM (MDA-MB-231 ATCC) [%] | also measured
COc1cc(CNC(=O)CCCC/C=C/C(C)C)ccc1OCc1cn(-c2ccc(F)cc2)nn1 [14h, (E)-N-(4-((1-(4-Fluorophenyl)-1H-1,2,3-triazol-4-yl)methoxy)-3-methoxybenzyl)-8-methylnon-6-enamide] | 70.2 | 86.4 | 76.7 | 82.6 | 84.1 | 103 | 68.7 | 90.5 | 68.2 | 81.3 | 73.8 | 102 | 83.7 | 97.6 | 77.7 | 84.3 | 70.6 | 72.7 | 110 | 69.1 | activity at 10 µM (ACHN): 81.2%
COc1cc(CNC(=O)CCCC/C=C/C(C)C)ccc1OCc1cn(-c2ccc([N+](=O)[O-])cc2)nn1 [14e, (E)-N-(3-Methoxy-4-((1-(4-nitrophenyl)-1H-1,2,3-triazol-4-yl)methoxy)benzyl)-8methylnon-6-enamide] | 78.2 | 76.7 | 62.2 | 79.3 | 80.9 | 98.4 | 74.5 | 89 | 77.4 | 97.4 | 64 | 102 | 93.7 | 99.2 | 95.8 | 84.1 | 29 | 75.3 | 108 | 75.3 | activity at 10 µM (ACHN): 82%
COc1cc(CNC(=O)CCCC/C=C/C(C)C)ccc1OCc1cn(-c2cccc([N+](=O)[O-])c2)nn1 [14f, (E)-N-(3-Methoxy-4-((1-(3-nitrophenyl)-1H-1,2,3-triazol-4-yl)methoxy)benzyl)-8-methylnon-6-enamide] | 82.6 | 93.5 | 78.4 | 86.6 | 97.4 | 103 | 81.5 | 104 | 72.3 | 68.2 | 72.3 | 106 | 73.4 | 107 | 90.8 | 92 | 81.8 | 95.1 | 101 | 88.4 | activity at 10 µM (ACHN): 78.9%
COc1cc(CNC(=O)CCCC/C=C/C(C)C)ccc1OCc1cn(-c2cccc(Cl)c2)nn1 [14b, (E)-N-(4-((1-(3-Chlorophenyl)-1H-1,2,3-triazol-4-yl)methoxy)-3-methoxybenzyl)-8-methylnon-6-enamide] | 69.2 | 78.8 | 85.6 | 92.8 | 71.5 | 98.7 | 84.9 | 90.5 | 74.7 | 60 | 81.1 | 106 | 76.8 | 99.8 | 74.8 | 82.9 | 76.6 | 80.8 | 104 | 64.8 | activity at 10 µM (ACHN): 73%
